In data set [1] the target is T1, MAO-A (amine oxidase [flavin-containing] A) (Homo sapiens, UniProt P21397).
T1 sequence (P21397 whole entry): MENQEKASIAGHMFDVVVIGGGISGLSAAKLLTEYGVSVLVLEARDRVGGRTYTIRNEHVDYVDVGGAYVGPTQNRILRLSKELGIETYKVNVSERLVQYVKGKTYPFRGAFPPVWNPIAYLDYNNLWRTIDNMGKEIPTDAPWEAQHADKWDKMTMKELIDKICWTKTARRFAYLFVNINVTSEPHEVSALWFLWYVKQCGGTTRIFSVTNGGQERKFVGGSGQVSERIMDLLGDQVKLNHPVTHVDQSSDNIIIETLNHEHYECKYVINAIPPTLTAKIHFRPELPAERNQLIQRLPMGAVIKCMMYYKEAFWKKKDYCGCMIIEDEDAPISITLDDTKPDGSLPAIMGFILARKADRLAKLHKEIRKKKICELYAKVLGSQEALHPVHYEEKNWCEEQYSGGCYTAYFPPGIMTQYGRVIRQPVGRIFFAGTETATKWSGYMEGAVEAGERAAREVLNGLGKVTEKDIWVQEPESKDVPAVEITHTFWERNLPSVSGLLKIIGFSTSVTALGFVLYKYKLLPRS
Kind of data set: Inhibition of recombinant human MAOA expressed in baculovirus infected Sf9 insect cells at 30 uM using luciferin derived substrate pretreated for 15 mins followed by substrate addition and measured after 60 mins by luminescence assay relative to control. The settings on record: probe luciferin derived substrate. In a few lines:
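Human recombinant MAO-A with MAO-Glo luminescent kit. Compounds in DMSO (final 1% DMSO) preincubated with enzyme 15 min at room temperature, then luciferin derivative substrate added and reacted 60 min at room temperature. Luciferase detection reagent added for 20 min before luminescence read. Buffer replacing enzyme served as 100% inhibition control and DMSO as no-inhibition control; percent inhibition calculated against both.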

The subject of data set [2] is Enterococcus faecalis. Description: Antibacterial activity against linezolid-resistant Enterococcus faecalis clinical isolates by broth liquid microdilution method. In kind it is functional. Summed up:
(§1)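 Isolates were identified on an automated MicroScan WalkAway 96 system. Susceptibility was tested by broth microdilution following CLSI guidelines. MIC was taken as the lowest concentration giving complete inhibition of bacterial growth. S. aureus ATCC 29213 served as the control strain.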
Background: Dilution methods test growth across graded concentrations, often in twofold steps.

Data set [3] deals with Staphylococcus aureus. Description: Antibacterial activity against methicillin-sensitive Staphylococcus aureus clinical isolates by broth liquid microdilution method. Format: functional. Summed up: as §1
Data set [4] concerns Staphylococcus aureus. Kind of data set: Antibacterial activity against methicillin-sensitive Staphylococcus aureus by broth liquid microdilution method. Format: functional. In a few lines:
as §1

Data set [5] has as its system Staphylococcus aureus. Kind of data set: Antibacterial activity against Staphylococcus aureus ATCC 29213 by broth liquid microdilution method. In kind it is functional. Summed up: as §1
The test system of data set [6] is Staphylococcus aureus. Description: Antibacterial activity against methicillin-resistant Staphylococcus aureus by broth liquid microdilution method. Format: functional. Summed up:
as §1

Data set [7] relates to Enterococcus faecalis. Description: Antibacterial activity against linezolid-resistant Enterococcus faecalis by broth liquid microdilution method. Format: functional. Summed up: as §1
Data set [8] relates to Staphylococcus aureus. Description: Antibacterial activity against methicillin-resistant Staphylococcus aureus clinical isolates by broth liquid microdilution method. In kind it is functional. Summed up: as §1
Data set [9] concerns Enterococcus faecium. Kind of data set: Antibacterial activity against vancomycin-resistant Enterococcus faecium by broth liquid microdilution method. In kind it is functional. Summed up:
as §1

Data set [10] concerns Enterococcus faecium. Description: Antibacterial activity against vancomycin-resistant Enterococcus faecium clinical isolates by broth liquid microdilution method. Format: functional. Summed up: as §1
Data set [11] in a line: Intrinsic clearance in human liver microsomes at 1.5 uM pretreated for 5 mins followed by NADPH addition measured after 5 to 45 mins by LC-MS analysis. Particulars: read-out: CLH. In kind it is ADME, microsome. In a few lines: (§2)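 Human liver microsomes with 1.5 µM compound in a 0.75 mg/mL microsome mix were pre-warmed at 37 °C for 5 min. Reaction started with NADPH (6 mM stock). Samples were quenched with acetonitrile plus internal standard at 0, 5, 15, 30 and 45 min, then read by LC/MS, in duplicate. T1/2 = ln(2)/k from the log-linear slope; Clint derived from T1/2; % remaining read at 45 min.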
On the technique in general: Liver microsomes are a subcellular fraction often used to study metabolism.

A short description of data set [12]: Half life in human liver microsomes at 1.5 uM in presence of NADPH by LC-MS analysis. Format: ADME, microsome. In a few lines:
as §2

Data set [13] can be described thus: Stability in human liver microsomes assessed as parent compound remaining at 1.5 uM pretreated for 5 mins followed by NADPH addition measured after 45 mins by LC-MS analysis. Format: ADME, microsome. The settings on record: read-out: Stability. Summed up: as §2
Another data set has as its system HepG2. Kind of data set: Cytotoxicity against human HepG2 cells after 48 hrs by MTT assay. Format: cell-based. The settings on record: HepG2, 48 h. Summed up: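 HepG2 cells grown in RPMI1640 with 10% FBS; about 4×10⁴ cells per well seeded in MEM, incubated 24 h at 37 ℃ in 5% CO₂, then exposed to compounds at indicated final concentrations for 48 h. MTT added (final 0.5 mg/mL) for 4 h at 37 ℃, formazan dissolved in DMSO, absorbance read at 492 nm. Triplicate runs; IC50 as mean ± SD.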

≈ marks a conversion by molar mass, not a printed value.

The term inhibition denotes the change of the read-out against control, counted positive when it falls. For orientation: MIC means the lowest concentration found to suppress growth. Low values mean inhibition by little substance, high ones a need for much substance. The term MIC50 denotes the lowest concentration that inhibits either 50% of growth or 50% of the strains tested, depending on the study. One may read the MIC90 as an inhibitory concentration at the 90% level, which refers to growth in some studies and to a panel of isolates in others. Low values mean higher susceptibility, high ones lower susceptibility. One may read the half-life as the time needed for the level to fall by half in the phase considered. For orientation: IC50 means the concentration at which inhibition is half-maximal. Read a high IC50 as lower potency.

On to `CC(=O)NC[C@H]1CN(c2ccc(-c3ccc(/C=N/N4CCNCC4)cc3)c(F)c2)C(=O)O1`, for which the inhibition at 1 h, 30 µM in data set [1] came to 84%. The MIC is 0.0625 to 0.25 µg/mL (≈ 0.142 to 0.569 µM) against Enterococcus faecalis [2]; 0.0625 to 0.25 µg/mL (≈ 0.142 to 0.569 µM) in the data set on Staphylococcus aureus [3]; 0.0675 µg/mL (≈ 0.154 µM) in the data set on Staphylococcus aureus [4]; 0.0675 µg/mL (≈ 0.154 µM) with Staphylococcus aureus [5]; 0.0675 µg/mL (≈ 0.154 µM) against Staphylococcus aureus [6]; 0.25 µg/mL (≈ 0.569 µM) in the data set on Enterococcus faecalis [7]. Moreover, the figures for the minimum inhibitory concentration (MIC) in the data set with Enterococcus faecium [9] and against Enterococcus faecium [10] were 0.25 µg/mL (≈ 0.569 µM) and 0.0625 to 0.5 µg/mL (≈ 0.142 to 1.14 µM), respectively. Also, the MIC50 in the data set with Enterococcus faecalis [2] was found to be 0.25 µg/mL (≈ 0.569 µM); against Staphylococcus aureus [3], 0.125 µg/mL (≈ 0.284 µM); against Staphylococcus aureus [8] it was 0.125 µg/mL (≈ 0.284 µM); against Enterococcus faecium [10], 0.25 µg/mL (≈ 0.569 µM). For the same compound, the MIC90 in the data set with Enterococcus faecalis [2] came out at 0.25 µg/mL (≈ 0.569 µM); in the data set with Staphylococcus aureus [3], 0.25 µg/mL (≈ 0.569 µM); in the data set on Staphylococcus aureus [8] it was 0.25 µg/mL (≈ 0.569 µM); in the data set with Enterococcus faecium [10], 0.5 µg/mL (≈ 1.14 µM).
As to `CC(=O)NC[C@H]1CN(c2ccc(-c3ccc(/C=N/N4CCN(C(=O)c5ccc(F)cc5)CC4)cc3)c(F)c2)C(=O)O1`, the inhibition at 1 h, 30 µM in data set [1] stood at 89%. The MIC in the data set on Enterococcus faecalis [2] is 0.0625 to 0.25 µg/mL (≈ 0.111 to 0.445 µM); in the data set on Staphylococcus aureus [3] it was 0.0625 to 0.25 µg/mL (≈ 0.111 to 0.445 µM); in the data set with Staphylococcus aureus [4] it was 0.125 µg/mL (≈ 0.223 µM); in the data set with Staphylococcus aureus [5] it was 0.125 µg/mL (≈ 0.223 µM); against Staphylococcus aureus [6], 0.125 µg/mL (≈ 0.223 µM); with Enterococcus faecalis [7], 0.125 µg/mL (≈ 0.223 µM). The MIC was 0.125 µg/mL (≈ 0.223 µM) against Enterococcus faecium [9] and 0.0625 to 0.5 µg/mL (≈ 0.111 to 0.89 µM) against Enterococcus faecium [10]. Further, the MIC50 with Enterococcus faecalis [2] came to 0.25 µg/mL (≈ 0.445 µM); against Staphylococcus aureus [3], 0.25 µg/mL (≈ 0.445 µM); with Staphylococcus aureus [8], 0.125 µg/mL (≈ 0.223 µM); with Enterococcus faecium [10] it was 0.25 µg/mL (≈ 0.445 µM). Besides, the MIC90 with Enterococcus faecalis [2] was found to be 0.25 µg/mL (≈ 0.445 µM); with Staphylococcus aureus [3], 0.25 µg/mL (≈ 0.445 µM); against Staphylococcus aureus [8], 0.25 µg/mL (≈ 0.445 µM); in the data set on Enterococcus faecium [10] it was 0.5 µg/mL (≈ 0.89 µM).
Consider `CC(=O)NC[C@H]1CN(c2ccc(-c3ccc(/C=N/N4CCN(C(=O)CO)CC4)cc3)c(F)c2)C(=O)O1`, for which the inhibition at 1 h, 30 µM in data set [1] stood at 80%. The minimum inhibitory concentration (MIC) in the data set with Enterococcus faecalis [2] was 0.0625 to 0.125 µg/mL (≈ 0.126 to 0.251 µM); in the data set on Staphylococcus aureus [3], 0.0625 to 0.125 µg/mL (≈ 0.126 to 0.251 µM); in the data set with Staphylococcus aureus [4], 0.0675 µg/mL (≈ 0.136 µM); against Staphylococcus aureus [5] it was 0.0675 µg/mL (≈ 0.136 µM); against Staphylococcus aureus [6], 0.0675 µg/mL (≈ 0.136 µM); against Enterococcus faecalis [7], 0.0675 µg/mL (≈ 0.136 µM). Besides, the values for the MIC against Enterococcus faecium [9] and in the data set on Enterococcus faecium [10] were 0.0675 µg/mL (≈ 0.136 µM) and 0.0625 to 0.5 µg/mL (≈ 0.126 to 1 µM), respectively. In addition, the MIC50 with Enterococcus faecalis [2] stood at 0.125 µg/mL (≈ 0.251 µM); with Staphylococcus aureus [3], 0.0625 µg/mL (≈ 0.126 µM); against Staphylococcus aureus [8], 0.0625 µg/mL (≈ 0.126 µM); in the data set with Enterococcus faecium [10], 0.125 µg/mL (≈ 0.251 µM). Also, the MIC90 against Enterococcus faecalis [2] came out at 0.25 µg/mL (≈ 0.502 µM); with Staphylococcus aureus [3], 0.125 µg/mL (≈ 0.251 µM); against Staphylococcus aureus [8], 0.125 µg/mL (≈ 0.251 µM); with Enterococcus faecium [10] it was 0.25 µg/mL (≈ 0.502 µM). In data set [11], the CLint scaled at 1.5 µM was found to be 2.62 mL/min/kg. Further, the half-life at 1.5 µM in [12] came out at 11.1 h. In addition, the remaining at 0.75 h, 1.5 µM in data set [13] stood at 93.9%. This compound gave a concentration for half-maximal inhibition (IC50) in the data set on HepG2 of 4.66 µM.
